Reference: ChEMBL document CHEMBL4364274, “Synthesis and biological activity of glycyrrhetinic acid derivatives as antitumor agents” (Eur J Med Chem, 2019)

Tests used:
[1] = system: HepG2; assay: Antiproliferative activity against human HepG2 cells incubated for 72 hrs by MTT assay; format: functional, cell-based; conditions: HepG2, 72 h
In short: (§1)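 Cells in exponential growth were plated at 3×10^3 cells/well and grown 24 h at 37 °C in 5% CO2. They were then exposed to a range of drug concentrations for 72 h. MTT (5 mg/mL solution) was added for 4 h, the medium was discarded, and formazan was dissolved in DMSO before reading A490. Drug-free wells served as blanks. % inhibition was calculated as 1 − (sample−blank)/(control−blank), and IC50 was taken as the concentration giving 50% inhibition.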

[2] = system: A549; assay: Antiproliferative activity against human A549 cells incubated for 72 hrs by MTT assay; format: functional, cell-based; conditions: A549, 72 h; in short: as §1
[3] = system: MDCK; assay: Cytotoxicity against MDCK cells incubated for 72 hrs by MTT assay; format: cell-based; conditions: Canis lupus familiaris; in short: as §1
[4] = system: MCF7; assay: Antiproliferative activity against human MCF7 cells incubated for 72 hrs by MTT assay; format: functional, cell-based; conditions: MCF7, 72 h; in short: as §1
[5] = system: HeLa; assay: Antiproliferative activity against human HeLa cells incubated for 72 hrs by MTT assay; format: functional, cell-based; in short: as §1

| IC50 [1] [µM] | IC50 [2] [µM] | IC50 [4] [µM] | IC50 [5] [µM] | Compound | IC50 [3] [µM] |
| --- | --- | --- | --- | --- | --- |
| 3.79 | 3.35 | 3.41 | 3.2 | CNCC(=O)N[C@H]1CC[C@]2(C)[C@H]3C(=O)C=C4[C@@H]5C[C@@](C)(C(=O)OCc6ccccc6)CC[C@]5(C)CC[C@@]4(C)[C@]3(C)CC[C@H]2C1(C)C | 3.17 |
| > 40 | > 40 | > 40 | > 40 | C[C@H](NC(=O)OC(C)(C)C)C(=O)N[C@H]1CC[C@]2(C)[C@H]3C(=O)C=C4[C@@H]5C[C@@](C)(C(=O)OCc6ccccc6)CC[C@]5(C)CC[C@@]4(C)[C@]3(C)CC[C@H]2C1(C)C | > 40 |
| 6.21 | 3.28 | 6.1 | 2.3 | CC(C)C[C@H](N)C(=O)N[C@H]1CC[C@]2(C)[C@H]3C(=O)C=C4[C@@H]5C[C@@](C)(C(=O)OCc6ccccc6)CC[C@]5(C)CC[C@@]4(C)[C@]3(C)CC[C@H]2C1(C)C | 4.65 |
| 5.15 | 3.43 | 4.69 | 2.94 | CC[C@H](C)[C@H](N)C(=O)N[C@H]1CC[C@]2(C)[C@H]3C(=O)C=C4[C@@H]5C[C@@](C)(C(=O)OCc6ccccc6)CC[C@]5(C)CC[C@@]4(C)[C@]3(C)CC[C@H]2C1(C)C | 4.13 |
| 4.09 | 6.97 | 7 | 3.1 | CSCC[C@H](N)C(=O)N[C@H]1CC[C@]2(C)[C@H]3C(=O)C=C4[C@@H]5C[C@@](C)(C(=O)OCc6ccccc6)CC[C@]5(C)CC[C@@]4(C)[C@]3(C)CC[C@H]2C1(C)C | 6.25 |
| 3.47 | 2.44 | 2.85 | 3.01 | CC1(C)[C@@H](NC(=O)CN)CC[C@]2(C)[C@H]3C(=O)C=C4[C@@H]5C[C@@](C)(C(=O)OCc6ccccc6)CC[C@]5(C)CC[C@@]4(C)[C@]3(C)CC[C@@H]12 | 3.75 |
| 5.05 | 3.01 | 3.28 | 2.24 | CC1(C)[C@@H](NC(=O)[C@@H](N)Cc2ccccc2)CC[C@]2(C)[C@H]3C(=O)C=C4[C@@H]5C[C@@](C)(C(=O)OCc6ccccc6)CC[C@]5(C)CC[C@@]4(C)[C@]3(C)CC[C@@H]12 | 5.02 |

More lines, now with the values behind:

| Compound | IC50 [1] [µM] | IC50 [2] [µM] | IC50 [4] [µM] | IC50 [5] [µM] | IC50 [3] [µM] |
| --- | --- | --- | --- | --- | --- |
| CC[C@H](C)[C@H](N)C(=O)O[C@H]1CC[C@]2(C)[C@H]3C(=O)C=C4[C@@H]5C[C@@](C)(C(=O)OCc6ccccc6)CC[C@]5(C)CC[C@@]4(C)[C@]3(C)CC[C@H]2C1(C)C | 8.15 | 4.97 | 10 | 9.65 | 9.01 |
| CC(C)(C)OC(=O)NCC(=O)O[C@H]1CC[C@]2(C)[C@H]3C(=O)C=C4[C@@H]5C[C@@](C)(C(=O)OCc6ccccc6)CC[C@]5(C)CC[C@@]4(C)[C@]3(C)CC[C@H]2C1(C)C | > 40 | > 40 | > 40 | > 40 | > 40 |
| CC[C@H](C)[C@H](NC(=O)OC(C)(C)C)C(=O)O[C@H]1CC[C@]2(C)[C@H]3C(=O)C=C4[C@@H]5C[C@@](C)(C(=O)OCc6ccccc6)CC[C@]5(C)CC[C@@]4(C)[C@]3(C)CC[C@H]2C1(C)C | > 40 | > 40 | > 40 | > 40 | > 40 |
| CC(C)C[C@H](NC(=O)OC(C)(C)C)C(=O)O[C@H]1CC[C@]2(C)[C@H]3C(=O)C=C4[C@@H]5C[C@@](C)(C(=O)OCc6ccccc6)CC[C@]5(C)CC[C@@]4(C)[C@]3(C)CC[C@H]2C1(C)C | > 40 | > 40 | > 40 | > 40 | > 40 |
| CC(C)(C)OC(=O)N[C@@H](Cc1ccccc1)C(=O)N[C@H]1CC[C@]2(C)[C@H]3C(=O)C=C4[C@@H]5C[C@@](C)(C(=O)OCc6ccccc6)CC[C@]5(C)CC[C@@]4(C)[C@]3(C)CC[C@H]2C1(C)C | > 40 | > 40 | > 40 | > 40 | > 40 |
| CC(C)(C)OC(=O)N1CCC[C@H]1C(=O)N[C@H]1CC[C@]2(C)[C@H]3C(=O)C=C4[C@@H]5C[C@@](C)(C(=O)OCc6ccccc6)CC[C@]5(C)CC[C@@]4(C)[C@]3(C)CC[C@H]2C1(C)C | > 40 | > 40 | > 40 | > 40 | > 40 |
| CC(C)C[C@H](N)C(=O)O[C@H]1CC[C@]2(C)[C@H]3C(=O)C=C4[C@@H]5C[C@@](C)(C(=O)OCc6ccccc6)CC[C@]5(C)CC[C@@]4(C)[C@]3(C)CC[C@H]2C1(C)C | 14.9 | 22.9 | 11.9 | 43.1 | 19.3 |
| CC1(C)[C@@H](O)CC[C@]2(C)[C@H]3C(=O)C=C4[C@@H]5C[C@@](C)(C(=O)O)CC[C@]5(C)CC[C@@]4(C)[C@]3(C)CC[C@@H]12 [ENOXOLONE] | > 40 | > 40 | > 40 | > 40 | > 40 |
| CC[C@H](C)[C@H](NC(=O)OC(C)(C)C)C(=O)N[C@H]1CC[C@]2(C)[C@H]3C(=O)C=C4[C@@H]5C[C@@](C)(C(=O)OCc6ccccc6)CC[C@]5(C)CC[C@@]4(C)[C@]3(C)CC[C@H]2C1(C)C | > 40 | > 40 | > 40 | > 40 | > 40 |
| CC1(C)[C@@H](OC(=O)[C@@H](N)Cc2ccccc2)CC[C@]2(C)[C@H]3C(=O)C=C4[C@@H]5C[C@@](C)(C(=O)OCc6ccccc6)CC[C@]5(C)CC[C@@]4(C)[C@]3(C)CC[C@@H]12 | > 40 | 17 | 14.4 | 18.8 | 14.4 |
| CC1(C)[C@@H](OC(=O)[C@@H]2CCCN2)CC[C@]2(C)[C@H]3C(=O)C=C4[C@@H]5C[C@@](C)(C(=O)OCc6ccccc6)CC[C@]5(C)CC[C@@]4(C)[C@]3(C)CC[C@@H]12 | 6.39 | 4.73 | 5.22 | 9.05 | 9.63 |
| C[C@H](NC(=O)OC(C)(C)C)C(=O)O[C@H]1CC[C@]2(C)[C@H]3C(=O)C=C4[C@@H]5C[C@@](C)(C(=O)OCc6ccccc6)CC[C@]5(C)CC[C@@]4(C)[C@]3(C)CC[C@H]2C1(C)C | > 40 | > 40 | > 40 | > 40 | > 40 |
| CC(C)C[C@H](NC(=O)OC(C)(C)C)C(=O)N[C@H]1CC[C@]2(C)[C@H]3C(=O)C=C4[C@@H]5C[C@@](C)(C(=O)OCc6ccccc6)CC[C@]5(C)CC[C@@]4(C)[C@]3(C)CC[C@H]2C1(C)C | > 40 | > 40 | > 40 | > 40 | > 40 |
| CSCC[C@H](NC(=O)OC(C)(C)C)C(=O)N[C@H]1CC[C@]2(C)[C@H]3C(=O)C=C4[C@@H]5C[C@@](C)(C(=O)OCc6ccccc6)CC[C@]5(C)CC[C@@]4(C)[C@]3(C)CC[C@H]2C1(C)C | > 40 | > 40 | > 40 | > 40 | > 40 |
